# Assay outcomes from PubChem BioAssay.
# A selection: hits, their analogues and other compounds. The true share with any hit is near 6.4%.
# tolC growth inh: growth inhibitors of E. coli BW25113 tolC mutant; OD615; growth inhibition, % at 10 µM (by protocol); 2.2% of 65,000 active;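 active means growth inhibition at or above a cutoff equal to the mean over every tested compound plus 3 SD, cut at about 60% in these data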;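 further: growth measured after 20 h incubation at 37 °C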
#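 Test system: E. coli BW25113 ΔtolC::kan bacteria | Medium: Kanamycin-containing LB broth (50 µg/mL) | Dosing: One dose of 10 µM final | Times: 20 h incubation with compound, 37 °C | Detection: Optical density read at 615 nm | Read-out basis: Percent growth inhibition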
# H69AR growth 86K: growth inhibitors of human H69AR lung tumor cells | H69AR lung tumor viability, ATP luminescence, 72 h; stronger effect = lower value | viability, % at 10 µM | 6% of 85,000 active | AID 598;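 active means viability at or below 40%; inactive means viability above 40%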;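 further: multidrug resistant small cell line overexpressing MRP-1 efflux transporter; 100% = mean luminescence of untreated control wells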
# Jurkat viability: cytotoxicity toward Jurkat cells. Jurkat E6.1 viability, ATP luminescence, 48 h. inhibition, % at 4 µM. 1.2% of 56,000 active;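 active means inhibition above the mean inhibition of all tested compounds plus 3 SD, cut at about 28% in these data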
# Fibroblast inh: blocks proliferation of human lung fibroblasts. LL 47 human lung fibroblast viability, ATP luminescence; stronger effect = lower value. viability, % at 10 µM. 1.1% of 85,000 active;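 active means viability at or below 50% in the single dose screen; inactive means viability above 50%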;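 further: compound exposure lasted 72 h before the ATP readout; 100% = median luminescence of untreated cell-only wells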
#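 Signal: luminescent ATP detection, CellTiter-Glo; assay system: LL 47 human lung fibroblasts; input: 1,150 cells/well; incubation: overnight cell rest, 72 h compound treatment at 37 °C; measure: % viability versus median cells-only luminescence; medium: IMEM growth medium with 15% fetal bovine serum; dosing: compound addition at 0.1% DMSO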
# Ecoli WT expand: E. coli BW25113 growth inhibition, expanded screen; OD600 absorbance; growth inhibition, % at 100 µM; 0.15% of 98,000 active;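 active means growth inhibition above about 50% at one test dose, limit read from the data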;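 further: growth measured after 20 h incubation at 37 °C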
# HUVEC inhibit: inhibitors of human endothelial cell proliferation | HUVEC proliferation, CellTiter-Glo luminescence, 72 h; stronger effect = lower value | viability, % at 10 µM (by protocol) | 1.1% of 86,000 active | AID 648;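 active means viability at or below 30%; inactive means viability above 30%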;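 further: 100% = median luminescence of DMSO-only cell control wells on each plate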
# * = called active by the depositor; . = no result shown.
SMILES,tolC growth inh,H69AR growth 86K,Jurkat viability,Fibroblast inh,Ecoli WT expand,HUVEC inhibit
COc1ccc(/C(O)=C2\C(=O)C(=O)N(c3cc(C)on3)C2c2cccc(OC)c2OC)cc1C (stereo not drawn),-10.3,74.0,.,95.9,-5.0,88.4
COc1ccccc1NC(=O)NC1(C(=O)N2CCC(O)CC2)CCCCC1,-22.2,98.8,0.3,68.7,1.0,87.6
Cc1ccc(SCc2cc(=O)[nH]c(/N=C(\N)Nc3ccc(C)c(C)c3)n2)cc1,.,.,.,.,-14.0,.
Cc1ccc(-n2nc(C)c(C3C(C#N)=C(N)OC4=C3C(=O)CC(C)(C)C4)c2Cl)cc1 (stereo not drawn),3.3,24.3*,1.8,80.2,.,62.9
Fc1ccccc1CSc1nnc(-c2cnccn2)n1Cc1ccco1,21.3,74.1,-5.8,103.3,-8.0,98.4
Cc1cc(O)c(/C=N/Nc2ccc(Cl)cc2)c(=O)o1,.,.,.,.,95.0*,.
Cc1ccc(-n2c(SCC(=O)NCC3CCCO3)nc3n[nH]c(C)c3c2=N)cc1Cl (stereo not drawn),-11.2,58.9,13.0,86.1,-7.0,69.2
O=c1c2c([nH]c3ccc(Br)cc13)CCCC2,2.7,67.8,10.8,94.2,.,101.5
COc1ccc(-n2nc(C(=O)NCC(=O)NCc3ccco3)c3ccccc3c2=O)cc1,0.2,100.9,-5.9,102.6,-7.0,90.5
CCS(=O)(=O)c1ccc(-c2csc(-c3ccccc3)n2)c(Cl)c1Cl,.,.,.,.,-20.0,.
O=C(CCc1ccccc1O)N/N=C/c1ccc(Sc2cccc3cccnc23)o1,.,81.9,.,102.7,-4.0,61.0
CC(C)Cn1[nH]c2c3c(ccc2c1=O)C(=O)c1ccccc1C3=O,.,.,.,.,-7.0,.
COc1ccc(N2CCN(Cc3nc(N)nc(Nc4ccccc4OC)n3)CC2)cc1,21.1,7.7*,-7.2,103.1,4.0,97.5
Cn1cc(C(=O)NC2CCCCCC2)c(=O)c2cc(S(=O)(=O)N3CCCC3)ccc21,7.2,53.6,-0.6,.,.,81.0
Cc1nn(Cc2ccccc2)c(C)c1C(=O)OCC(=O)c1cc(C)n(C2CC2)c1C,65.3*,79.8,0.3,95.9,-6.0,96.0
COc1ccc(OCC(=O)N2CCN(C(=O)COc3ccc(Br)cc3)CC2)cc1,-1.9,27.9*,-2.7,100.1,7.0,82.0
Cc1noc2ncnc(Sc3c(Cl)cccc3Cl)c12,.,15.9*,.,48.8*,-12.0,51.8
COC(=O)c1ccccc1NC(=O)Nc1ccc2c(c1)OCO2,.,106.5,.,96.8,2.0,85.5
CC1CCCCN1c1nnc(NC(=O)c2cc(-c3ccc(Br)cc3)on2)s1 (stereo not drawn),.,90.3,.,101.9,-15.0,97.3
CCOc1ccc(C2C=C(c3ccccc3)Nc3nnnn32)cc1 (stereo not drawn),-6.9,32.8*,-1.6,100.4,-13.0,58.8
COc1cc(-c2nnc3n2N=C(c2ccccc2)CS3)cc(OC)c1OC,18.5,19.5*,51.5*,51.8,-9.0,49.5
CC(=O)Nc1ccccc1OCC(=O)c1cc(C)n(Cc2cccs2)c1C,38.7,80.0,100.2*,96.8,-8.0,68.6
O=C(OCCN(C1=NS(=O)(=O)c2ccccc21)c1ccc(Cl)cc1)c1ccco1,20.2,64.0,8.5,95.9,-14.0,111.4
COC(=O)CN(c1ccc(F)cc1)S(=O)(=O)c1ccc2c(c1)OCCO2,6.0,86.3,-3.8,.,-6.0,90.5
COC(=O)Nc1ccc2ncn(C)c(=O)c2c1,.,.,.,.,8.0,.
SMILES,tolC growth inh,H69AR growth 86K,Jurkat viability,Fibroblast inh,Ecoli WT expand,HUVEC inhibit
Cc1ccccc1-c1nc(CN2CCC(C(=O)NC3CCN(Cc4ccccc4)CC3)CC2)c(C)o1,2.2,22.5*,-6.4,57.5,.,9.9*
CCCc1cc(C(=O)Cc2nc3ccccc3s2)c(O)cc1O,.,64.0,.,88.8,8.0,76.3
O=S(=O)(c1ccc(S(=O)(=O)N2CCCC3(CCCCC3)C2)cc1)N1CCCCC1,-18.2,34.6*,-4.0,84.2,2.0,79.3
Cc1ccc(C2=Nc3ccccc3NC(C)(c3ccc(C)o3)C2)o1 (stereo not drawn),25.8,37.5*,-5.2,86.3,9.0,84.9
CN(C)CCNc1ncnc2c1cnn2-c1ccc(Cl)cc1,-2.6,75.7,-1.6,76.0,8.0,56.8
CC(=O)Nc1ccc(C(=O)CSc2nnc3scc(-c4ccccc4)n23)cc1,0.5,53.3,3.4,95.4,-2.0,92.0
Cc1ccc(N=C2C(=S)N(c3ccc(C)cc3)C(=N)N2/N=C/c2ccc(Cl)cc2)cc1,.,2.7*,.,84.6,.,74.8
C#CCSc1nccc(-c2nn(-c3ccc(C)cc3)ccc2=O)n1,.,17.2*,.,83.0,-5.0,64.1
Cc1cc(C)nc(N2CCN(c3ncnc4c3cnn4Cc3ccc(Cl)cc3Cl)CC2)n1,-10.2,31.6*,4.2,.,.,62.9
CCCn1c(N2CCN(CC(=O)c3c(C)n(C)c4ccc(OC)cc34)CC2)nc2c1c(=O)[nH]c(=O)n2C,.,33.4*,.,40.6*,2.0,96.9
COc1cc(-c2nc(-c3ccc(NC(=O)c4ccc(Br)o4)cc3)no2)cc(OC)c1OC,.,4.5*,.,92.5,-16.0,31.9
Cc1ccc(-c2noc(CSc3nnc(Cc4ccccc4)n3-c3cccc(C)c3)n2)cc1,.,20.0*,.,104.0,-19.0,88.9
Cc1ccc(S(=O)(=O)/C(C#N)=C/c2c(N3CC(C)OC(C)C3)nc3c(C)cccn3c2=O)cc1 (stereo not drawn),.,51.5,.,101.6,-11.0,70.0
Cc1ccc(-c2cc(-c3ccc(Cl)cc3)c(C#N)c(N)n2)o1,-13.2,7.1*,1.1,71.3,10.0,58.5
COC(=O)c1sc(NC(=O)CSc2nc3cccnc3n2C2CCCCC2)nc1C,49.6,20.5*,-5.9,88.5,3.0,56.2
Cc1nn(Cc2ccccc2Cl)c(C)c1NC(=O)c1noc2c1CCCCC2,65.3*,93.2,18.2,103.1,-6.0,83.7
O=C1NC(c2cccs2)Nc2ccccc21 (stereo not drawn),5.7,61.4,.,99.8,13.0,100.1
Cc1cc(=O)oc2cc(NC(=O)C3COc4ccccc4O3)ccc12 (stereo not drawn),2.7,39.4*,3.7,74.3,0.0,90.8
COc1ccc(-c2cc(C#N)nc(N3CCNCC3)n2)cc1,.,1.4*,.,2.0*,21.0,51.3
CC1(c2ccccc2)NC(=O)N(CC(=O)Nc2cccc(C#N)c2)C1=O (stereo not drawn),-9.3,87.0,-6.4,98.4,3.0,87.8
NS(=O)(=O)c1ccc(S(=O)(=O)N2CCCC2)cc1,.,102.0,.,104.3,4.0,106.2
CCN(CC)S(=O)(=O)c1ccc(C(=O)Nc2cc(C)cc(C)c2)cc1,.,92.5,.,102.8,-1.0,66.4
CC(C)CC1NC(=O)N(CC(=O)N2CCN(S(=O)(=O)c3ccccc3)CC2)C1=O (stereo not drawn),.,87.1,.,97.8,3.0,92.3
CCc1cc(C(=O)COc2ccccc2F)c(O)cc1O,100.0*,80.9,9.5,87.5,18.0,96.1
COC(=O)C1C(=O)OC(C)(C)C1C(C)C(=O)c1ccccc1 (stereo not drawn),.,94.2,.,98.6,4.0,92.7
OCCN1CCN(CCCN2c3ccccc3Sc3ccc(C(F)(F)F)cc32)CC1,9.6,0.8*,.,47.2*,.,2.9*
CN(C)c1ccc(C(=O)c2ccc(N(C)C)c(N)c2)cc1N,6.4,21.6*,59.7*,85.2,-8.0,78.2
